Data reported in ChEMBL document CHEMBL1147846, “Synthetic 2',5'-dimethoxychalcones as G(2)/M arrest-mediated apoptosis-inducing agents and inhibitors of nitric oxide production in rat macrophages” (Eur J Med Chem, 2007).

Legend:
[1] = tested on: A549; assay: Cytotoxicity against human A549 cells by MTT microassay; format: functional, cell-based
Method in brief: (§1)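 MTT microassay in cultured human tumour cells from ATCC. Compounds were dissolved in DMSO and diluted in culture medium to 0.1% DMSO. Controls received medium with 0.1% DMSO, and 5-fluorouracil was the positive control. IC50 is given as mean ± SD, n = 3.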

[2] = tested on: RAW; assay: Inhibition of 1ug/ml LPS-stimulated nitirc oxide accumulation in RAW 264 cells after 24 hrs; format: functional, cell-based, Mus musculus; conditions: for IC50: Mus musculus, RAW, 24 h
Method in brief: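 RAW 264.7 cells were activated with LPS for 24 h. NO was measured as nitrite accumulated in the medium, by Griess reaction. 1400W was the positive control. Results are mean ± SD, n = 3.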

[3] = tested on: Neutrophil; assay: Inhibition of 3 nM PMA-stimulated superoxide anion generation in rat neutrophils; format: functional, cell-based; conditions: for IC50: Rattus norvegicus, Neutrophil
Method in brief: (§2)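 Rat neutrophils, with superoxide anion generation triggered by either fMLP combined with cytochalasin B or by PMA (3 nM).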

[4] = Inhibition of beta-glucuronidase release from rat mast cells; format: functional; design: Inhibition: concentration or dose not given beside the values; conditions: for IC50: Rattus norvegicus
[5] = tested on: Neutrophil; assay: Inhibition of 1 uM fMLP-stimulated beta-Glucuronidase release from rat neutrophils; format: functional, cell-based; conditions: for IC50: Rattus norvegicus, Neutrophil
Method in brief: (§3)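 Rat neutrophils were stimulated with fMLP plus cytochalasin B, and β-glucuronidase and lysozyme release were measured. Trifluoperazine was the positive control. IC50 is mean ± SD, n = 3; where IC50 exceeds 30, % inhibition at 30 is shown.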

[6] = tested on: Neutrophil; assay: Inhibition of 0.3 uM fMLP-stimulated superoxide anion generation in rat neutrophils; format: functional, cell-based; conditions: for IC50: Rattus norvegicus, Neutrophil; method in brief: as §2
[7] = Inhibition of histamine release from rat mast cells; format: functional; design: Inhibition: concentration or dose not given beside the values; conditions: for IC50: Rattus norvegicus
[8] = Cytotoxicity against human Hep 3B cells by MTT microassay; format: functional, cell-based, Hep 3B2; conditions: Hep3B; method in brief: as §1
[9] = tested on: MCF7; assay: Cytotoxicity against human MCF7 cells by MTT microassay; format: functional, cell-based; method in brief: as §1
[10] = tested on: HT-29; assay: Cytotoxicity against human HT29 cells by MTT microassay; format: functional, cell-based; method in brief: as §1
[11] = tested on: Neutrophil; assay: Inhibition of 5 ug/ml CB-stimulated Lysozyme release from rat neutrophils; format: functional, cell-based; conditions: for IC50: Rattus norvegicus, Neutrophil; method in brief: as §3
[12] = tested on: RAW; assay: Inhibition of 1 ug/ml LPS-stimulated TNFalpha accumulation in RAW 264 cells after 24 hrs; format: functional, cell-based, Mus musculus; conditions: for IC50: Mus musculus, RAW, 24 h
Method in brief: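 RAW 264.7 cells were activated with LPS, and TNF-α formation in the culture medium was measured. Genistein was the positive control. Results are mean ± SD, n = 3.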

[13] = tested on: MCF7; assay: Induction of apoptosis in MCF7 cells assessed as subG1-phase accumulation at 8.7 uM after 48 hrs; format: functional, Homo sapiens
Method in brief: (§4)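 MCF-7 cells were exposed to compound and washed with PBS at each time point. They were fixed in 4% paraformaldehyde/PBS (pH 7.4) for 30 min at room temperature, then permeabilized in 0.1% Triton X-100/0.1% sodium citrate for 2 min at 4 °C. PI staining followed for 30 min at 37 °C. FACScan flow cytometry counted ≥5000 cells. Apoptosis is the sub-G1 DNA fraction; controls received medium; three independent experiments.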

[14] = tested on: MCF7; assay: Induction of apoptosis in MCF7 cells assessed as subG1-phase accumulation at 52 uM after 24 hrs; format: functional, Homo sapiens; method in brief: as §4
[15] = tested on: MCF7; assay: Induction of apoptosis in MCF7 cells assessed as subG1-phase accumulation at 34.7 uM after 48 hrs; format: functional, Homo sapiens; method in brief: as §4
[16] = tested on: MCF7; assay: Induction of apoptosis in MCF7 cells assessed as subG1-phase accumulation at 34.7 uM after 72 hrs; format: functional, Homo sapiens; method in brief: as §4
[17] = tested on: MCF7; assay: Induction of apoptosis in MCF7 cells assessed as subG1-phase accumulation at 34.7 uM after 24 hrs; format: functional, Homo sapiens; method in brief: as §4
[18] = tested on: MCF7; assay: Induction of apoptosis in MCF7 cells assessed as subG1-phase accumulation at 8.7 uM after 72 hrs; format: functional, Homo sapiens; method in brief: as §4
[19] = tested on: MCF7; assay: Induction of apoptosis in MCF7 cells assessed as subG1-phase accumulation at 52 uM after 72 hrs; format: functional, Homo sapiens; method in brief: as §4
[20] = tested on: MCF7; assay: Induction of apoptosis in MCF7 cells assessed as subG1-phase accumulation at 8.7 uM after 24 hrs; format: functional, Homo sapiens; method in brief: as §4
[21] = tested on: MCF7; assay: Induction of apoptosis in MCF7 cells assessed as subG1-phase accumulation at 52 uM after 48 hrs; format: functional, Homo sapiens; method in brief: as §4

SMILES	IC50 [1]	IC50 [2]	Inhibition [3]	IC50 [3]	IC50 [4]	IC50 [5]	IC50 [6]	IC50 ([7]; read-out: IC50)	IC50 [8]	IC50 [9]	IC50 [10]	IC50 [11]	IC50 [12]	also measured
COc1ccc(OC)c(C(=O)/C=C/c2cccs2)c1	11 µM	> 10 µM	7.9%	> 30 µM	> 30 µM	> 30 µM	> 30 µM	> 30 µM	8.4 µM	3.8 µM	13.3 µM	14.6 µM	> 30 µM	Inhibition [2]: 49.8%; Inhibition [4]: -4.6%; Inhibition [5]: 38.5%; Inhibition [6]: 47.2%; Inhibition [7]: 0.8%; Inhibition [12]: 5.9%
COc1ccc(OC)c(C(=O)/C=C/c2ccsc2)c1	3.8 µM								5.7 µM	3.7 µM	5.3 µM			
COc1ccc(OC)c(C(=O)/C=C/c2ccco2)c1	27.9 µM	5.7 µM	49.1%	> 30 µM	18.4 µM	6.2 µM	3 µM	> 30 µM	19 µM	10.5 µM	24.8 µM	8.3 µM	4.6 µM	
COc1ccc(OC)c(C(=O)/C=C/c2ccoc2)c1	22.1 µM								12 µM	18.2 µM	21.3 µM			
COc1ccc(OC)c(C(=O)/C=C/c2ccc(C)o2)c1	51.5 µM	> 10 µM	39%	> 30 µM	> 30 µM	22.2 µM	> 30 µM		26.5 µM	10.3 µM	43 µM	17.8 µM	> 10 µM	Inhibition [2]: 29.5%; Inhibition [4]: 12.7%; Inhibition [6]: 48.1%; Inhibition [7]: 17.5%; IC50 [7]: > 30 µM; Inhibition [12]: -10.5%
COc1ccc(OC)c(C(=O)/C=C/c2ccc(C)s2)c1	4.5 µM	6.7 µM	-11.9%	> 30 µM	> 30 µM	> 30 µM	> 30 µM	> 30 µM	3.4 µM	2.6 µM	1.8 µM	> 30 µM	> 30 µM	Activity [13]: 16.39%; Activity [14]: 5.09%; Inhibition [4]: -2.7%; Inhibition [5]: 45.6%; Activity [15]: 18.68%; Activity [16]: 62.4%; Inhibition [6]: 49.1%; Activity [17]: 4.05%; Activity [18]: 41.61%; Inhibition [7]: 43.5%; Activity [19]: 63.79%; Inhibition [11]: 37.4%; Activity [20]: 7.52%; Inhibition [12]: 46%; Activity [21]: 21.23%
COc1ccc(OC)c(C(=O)/C=C/c2sccc2C)c1	22.2 µM								16.7 µM	7.6 µM	19.4 µM			
COc1ccc(OC)c(C(=O)/C=C/c2ccc(OC/C=C/c3ccccc3)cc2)c1	39.8 µM	> 30 µM	4.1%	> 10 µM	> 30 µM	> 30 µM	> 10 µM	> 30 µM	17.3 µM	19 µM	26.3 µM	> 30 µM	> 30 µM	Inhibition [2]: 27.9%; Inhibition [4]: -11.2%; Inhibition [5]: 18.8%; Inhibition [6]: -71.9%; Inhibition [7]: 0.3%; Inhibition [11]: 33.1%; Inhibition [12]: 15%
COc1ccc(OC)c(C(=O)/C=C/c2ccc(OC(=O)/C=C/c3ccc(C)cc3)cc2)c1	29.7 µM								29 µM	12.6 µM	16.4 µM			
COc1ccc(/C=C/C(=O)Oc2ccc(/C=C/C(=O)c3cc(OC)ccc3OC)cc2)cc1	60.4 µM								42.6 µM	4.1 µM	23 µM			
COc1ccc(OC)c(C(=O)/C=C/c2ccc(Br)o2)c1	14.9 µM	12.8 µM	-2.2%	> 30 µM	> 30 µM	> 30 µM	19.7 µM	> 30 µM	11 µM	11 µM	15.2 µM	> 30 µM	> 30 µM	Inhibition [4]: -13.3%; Inhibition [5]: 36.9%; Inhibition [7]: 6.3%; Inhibition [11]: 33.4%; Inhibition [12]: 35.6%
COc1ccc(OC)c(C(=O)/C=C/c2ccc(OC(=O)/C=C/c3cc(OC)c(OC)c(OC)c3)cc2)c1	36.7 µM								23.2 µM	6.4 µM	23.8 µM			
CC(=N)NCc1cccc(CN)c1 [1400W]		5.2 µM												
CC(=O)O[C@H](CC=C(C)C)C1=CC(=O)c2c(O)ccc(O)c2C1=O [ACETYLSHIKONIN]					2.2 µM			2 µM						
c1ccc2c(c1)[I+]c1ccccc1-2 [DIPHENYLENEIODONIUM CHLORIDE]				3.3 µM			5.8 µM							
O=c1[nH]cc(F)c(=O)[nH]1 [FLUOROURACIL]	3.1 µM								0.6 µM	1.5 µM	0.6 µM			
O=c1c(-c2ccc(O)cc2)coc2cc(O)cc(O)c12 [GENISTEIN]													18.1 µM	
CN1CCN(CCCN2c3ccccc3Sc3ccc(C(F)(F)F)cc32)CC1 [TRIFLUOPERAZINE]						13.2 µM						12.7 µM		
